{
  "source": "paper PMC4814305",
  "about": "(The Biochemical journal, 2016)",
  "key": {"[1]": {"target": "T1, mitochondrial pyruvate carrier (MPC) (Rattus norvegicus, UniProt P38718+P63031)", "T1 sequence (P63031 1-109)": "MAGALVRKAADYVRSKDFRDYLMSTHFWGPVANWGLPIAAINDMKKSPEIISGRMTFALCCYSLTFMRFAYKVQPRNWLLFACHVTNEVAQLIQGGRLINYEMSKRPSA", "T1 sequence (P38718 1-127)": "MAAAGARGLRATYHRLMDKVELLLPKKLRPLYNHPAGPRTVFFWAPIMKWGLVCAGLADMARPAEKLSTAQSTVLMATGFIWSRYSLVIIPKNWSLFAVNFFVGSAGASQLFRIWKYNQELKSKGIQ", "experiment": "[1-14C] pyruvate uptake into isolated rat liver mitochondria", "type": "biochemical", "how_it_was_run": "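Liver mitochondria from male Wistar rats (~275 g) were isolated by homogenisation, differential and Percoll centrifugation, then held 2 min on ice at 6 mg protein/mL with test compound. Uptake ran in pH 6.8 KCl/MOPS/EGTA buffer with 1 μM rotenone, 60 μM [1-14C]pyruvate and 3H2O at 9°C, stopped at 45 s by rapid sedimentation. Four replicates per concentration, 3 preparations; Ki fitted from % of control, mean ± S.E.M.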"}, "DB-1 xenografts": {"test_system": "DB-1 xenografts", "conditions": "100 mg/kg i.p., cited from earlier work"}, "MCT4": {"target": "T2, MCT4 (Homo sapiens, UniProt O15427)", "T2 sequence (O15427 1-465)": "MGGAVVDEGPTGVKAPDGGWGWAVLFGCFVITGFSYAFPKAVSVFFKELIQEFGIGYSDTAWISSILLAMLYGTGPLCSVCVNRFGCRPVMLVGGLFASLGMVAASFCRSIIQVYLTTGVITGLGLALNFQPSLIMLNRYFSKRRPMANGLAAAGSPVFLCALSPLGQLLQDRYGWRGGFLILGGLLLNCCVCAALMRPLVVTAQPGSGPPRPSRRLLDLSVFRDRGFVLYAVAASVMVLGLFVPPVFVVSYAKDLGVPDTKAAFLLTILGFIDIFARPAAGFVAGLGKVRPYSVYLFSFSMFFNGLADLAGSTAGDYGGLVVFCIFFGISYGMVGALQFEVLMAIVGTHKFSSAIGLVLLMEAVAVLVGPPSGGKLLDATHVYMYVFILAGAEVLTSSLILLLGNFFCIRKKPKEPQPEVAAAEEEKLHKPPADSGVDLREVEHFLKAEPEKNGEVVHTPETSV", "experiment": "[U-14C] L-lactate uptake by Xenopus laevis oocytes expressing MCT4", "type": "cell-based", "conditions": "cooperative inhibition fit"}, "[2]": {"test_system": "uncoupled pyruvate oxidation by isolated rat heart mitochondria", "experiment": "Uncoupled pyruvate oxidation by rat heart mitochondria", "type": "biochemical"}, "[3]": {"test_system": "DB-1 human melanoma cells", "experiment": "L-lactate output and intracellular [L-lactate] of DB-1 melanoma cells", "type": "cell-based", "conditions": "DB-1 cells, 1 h, vs DMSO"}, "MCT2": {"target": "T3, MCT2 (Rattus norvegicus, UniProt Q63344)", "T3 sequence (Q63344 1-489)": "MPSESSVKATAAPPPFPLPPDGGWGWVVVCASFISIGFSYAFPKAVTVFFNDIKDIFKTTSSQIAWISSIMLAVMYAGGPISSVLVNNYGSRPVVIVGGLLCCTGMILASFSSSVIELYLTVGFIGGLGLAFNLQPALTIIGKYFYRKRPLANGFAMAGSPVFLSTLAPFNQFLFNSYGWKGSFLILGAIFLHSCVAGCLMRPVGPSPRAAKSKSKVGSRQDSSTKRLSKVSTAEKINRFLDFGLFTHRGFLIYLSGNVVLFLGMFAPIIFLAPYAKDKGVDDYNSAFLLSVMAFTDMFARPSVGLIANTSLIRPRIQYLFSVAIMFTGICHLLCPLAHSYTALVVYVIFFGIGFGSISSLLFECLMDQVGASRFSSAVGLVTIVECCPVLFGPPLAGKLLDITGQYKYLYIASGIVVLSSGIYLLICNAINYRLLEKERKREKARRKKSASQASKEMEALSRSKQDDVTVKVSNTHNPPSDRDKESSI", "T3 sequence (O88775 34-328 partner)": "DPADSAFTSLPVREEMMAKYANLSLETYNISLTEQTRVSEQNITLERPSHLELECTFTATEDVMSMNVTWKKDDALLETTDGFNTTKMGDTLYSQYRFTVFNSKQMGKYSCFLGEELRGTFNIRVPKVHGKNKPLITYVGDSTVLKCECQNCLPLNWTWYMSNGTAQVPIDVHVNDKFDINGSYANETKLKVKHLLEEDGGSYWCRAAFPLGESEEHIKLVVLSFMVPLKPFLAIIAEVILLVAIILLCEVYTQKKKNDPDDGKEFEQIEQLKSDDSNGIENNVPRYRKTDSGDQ", "experiment": "[U-14C] L-lactate uptake by Xenopus laevis oocytes expressing MCT2", "type": "cell-based", "conditions": "cooperative inhibition fit"}, "MCT1": {"target": "T4, MCT1 (Rattus norvegicus, UniProt P53987)", "T4 sequence (P53987 1-494)": "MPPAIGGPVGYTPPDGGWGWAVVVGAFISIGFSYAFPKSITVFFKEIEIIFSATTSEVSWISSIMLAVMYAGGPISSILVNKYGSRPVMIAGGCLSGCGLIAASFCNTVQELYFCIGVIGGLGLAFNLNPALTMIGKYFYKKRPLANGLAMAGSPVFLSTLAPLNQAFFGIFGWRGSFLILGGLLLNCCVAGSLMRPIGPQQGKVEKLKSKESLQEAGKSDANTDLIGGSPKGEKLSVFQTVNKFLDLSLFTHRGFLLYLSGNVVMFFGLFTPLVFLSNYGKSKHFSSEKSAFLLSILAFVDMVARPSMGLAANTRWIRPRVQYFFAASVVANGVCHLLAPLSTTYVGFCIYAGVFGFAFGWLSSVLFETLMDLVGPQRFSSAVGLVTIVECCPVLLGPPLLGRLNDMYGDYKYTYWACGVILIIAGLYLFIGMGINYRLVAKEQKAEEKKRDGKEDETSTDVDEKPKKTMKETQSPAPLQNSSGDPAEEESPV", "experiment": "[U-14C] L-lactate uptake by Xenopus laevis oocytes expressing MCT1", "type": "cell-based", "conditions": "cooperative inhibition fit"}},
  "note": "“And” between values parts separate entries of the source, which are not always exact repeats. Equal values may be shown once. “Also recorded” adds a separate entry of the source.",
  "data": [
    {"smiles": "N#CC(=Cc1ccc(O)cc1)C(=O)O", "note": "[CHC, α-cyano-4-hydroxycinnamate]", "values": [
      {"measurement": "inhibition of mitochondrial pyruvate carrier (pyruvate uptake)", "setting": "[1]; rat liver mitochondria, 10 μM inhibitor", "result": "> 90", "unit": "%"}
    ]},
    {"smiles": "O=C(O)c1nn(Cc2ccc(Cl)cc2Cl)c2ccccc12", "note": "[LND, Lonidamine]", "values": [
      {"measurement": "Ki", "setting": "[1]", "result": 2.5, "unit": "µM"},
      {"measurement": "tumour pHi after LND treatment", "setting": "DB-1 xenografts; DB-1 xenografts in mice, within about 40 min, from 6.9 ± 0.1", "result": "6.3 ± 0.1"},
      {"measurement": "decrease in the tumour NTP/Pi ratio", "setting": "DB-1 xenografts; DB-1 xenografts in mice, within about 3 hr", "result": "66.8 ± 5.7", "unit": "%"},
      {"measurement": "decrease in extracellular pH of the tumour", "setting": "DB-1 xenografts; DB-1 xenografts in mice", "result": "~ 0.2 pH units"},
      {"measurement": "rise in tumour [L-lactate]", "setting": "DB-1 xenografts; DB-1 xenografts in mice", "result": "three-fold"},
      {"measurement": "change in pHi of liver", "setting": "DB-1 xenografts; mice, 20 min post-injection", "result": "only a slight transient change"},
      {"measurement": "change in NTP/Pi of the liver", "setting": "DB-1 xenografts; mice, 40 min post-injection", "result": "only a transient small decrease"},
      {"measurement": "change in NTP/Pi ratio of muscle and brain", "setting": "DB-1 xenografts; mice", "result": "no change"},
      {"measurement": "change in pHi of normal muscle or brain", "setting": "DB-1 xenografts; mice", "result": "No significant change"},
      {"measurement": "Hill coefficient of inhibition of MCT4", "setting": "MCT4", "result": "1.65–1.85 and 1.84 ± 0.19"},
      {"measurement": "effect on uncoupled pyruvate oxidation", "setting": "[2]; 30°C, 2 μM LND", "result": "without effect"},
      {"measurement": "inhibition of uncoupled pyruvate oxidation", "setting": "[2]; 30°C, 3 μM LND", "result": "~ 15%"},
      {"measurement": "inhibition of uncoupled pyruvate oxidation", "setting": "[2]; 30°C, 10 μM LND", "result": "~70", "unit": "%"},
      {"measurement": "IC50", "setting": "[2]; read-out: IC50 for inhibition of uncoupled pyruvate oxidation, 30°C, pyruvate + malate, FCCP", "result": "~7 µM and ~7.5 µM"},
      {"measurement": "increase of intracellular [L-lactate]", "setting": "[3]; 40 μM LND", "result": "two-fold"},
      {"measurement": "L-lactate output", "setting": "[3]; 40 μM and 150 μM LND", "result": "decrease in L-lactate output"},
      {"measurement": "L-lactate output", "setting": "[3]; 150 μM LND", "result": "decreased L-lactate output; also recorded: L-lactate output decreased"},
      {"measurement": "increase of intracellular [L-lactate]", "setting": "[3]; 150 μM LND", "result": "> five-fold; also recorded: eight-fold"},
      {"measurement": "L-lactate output", "setting": "[3]; 1–10 μM LND", "result": "increased L-lactate output"},
      {"measurement": "intracellular [L-lactate]", "setting": "[3]; 1–10 μM LND", "result": "without a detectable increase"},
      {"measurement": "Hill coefficient of inhibition of MCT2", "setting": "MCT2", "result": "1.86 ± 0.34"},
      {"measurement": "Hill coefficient of inhibition of MCT1", "setting": "MCT1", "result": "1.65–1.85 and 1.65 ± 0.23"}
    ]}
  ]
}
